Tested on: Fibroblast
Assay: Multiplex assay against human fibroblast
Type: toxicity, cell-based
Method in brief: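 Cells were classed with CellPathfinder machine-learning gating, first as Hoechst high-intensity objects or normal cells, then (normal cells) as healthy, pyknosed or fragmented nuclei, and finally (pyknosed cells) as mitotic or apoptotic. Staining of live cells at seeding used Hoechst33342, BioTracker Green Microtubule Cytoskeleton Dye, MitoTracker Red and Annexin V Alexa Fluor 680, with imaging on a CQ1 microscope at 37°C and 5% CO2 after compound addition. Tubulin, mitochondrial-mass and membrane-permeability phenotypes are per cents of healthy-nucleus cells.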

[1] = 12 h, 1 µM, compound concentration 1 uM, replicate 1
[2] = 12 h, 1 µM, compound concentration 1 uM, replicate 2
[3] = 12 h, 10 µM, compound concentration 10 uM, replicate 1
[4] = 12 h, 10 µM, compound concentration 10 uM, replicate 2
[5] = 24 h, 1 µM, compound concentration 1 uM, replicate 1
[6] = 24 h, 1 µM, compound concentration 1 uM, replicate 2
[7] = 24 h, 10 µM, compound concentration 10 uM, replicate 1
[8] = 24 h, 10 µM, compound concentration 10 uM, replicate 2
[9] = 48 h, 1 µM, compound concentration 1 uM, replicate 1
[10] = 48 h, 1 µM, compound concentration 1 uM, replicate 2
[11] = 48 h, 10 µM, compound concentration 10 uM, replicate 1
[12] = 48 h, 10 µM, compound concentration 10 uM, replicate 2

CCCn1c(=O)c2[nH]c(C3CCCC3)nc2n(CCC)c1=O [1,3-DIPROPYL-8-CYCLOPENTYLXANTHINE [DPCPX]]
Population Apoptotic (%) [1]: 38% | Population Fragmented Nuclei (%) [1]: 10% | Population Healthy Nuclei (%) [1]: 73% | Population Hoechst High Intensity Objects (%) [1]: 3% | Population Membrane Permeable-Phenotype (%) [1]: 0% | Population Mitochondria Different-Phenotype (%) [1]: 1% | Population Mitotic Cells (%) [1]: 61% | Population Normal (%) [1]: 96% | Population Pyknosed Nuclei (%) [1]: 15% | Population Tubulin-Different-Phenotype (%) [1]: 29% | Total Cell Count [1]: 175 | Population Apoptotic (%) [2]: 30% | Population Fragmented Nuclei (%) [2]: 25% | Population Healthy Nuclei (%) [2]: 46% | Population Membrane Permeable-Phenotype (%) [2]: 1% | Population Mitochondria Different-Phenotype (%) [2]: 10% | Population Mitotic Cells (%) [2]: 69% | Population Pyknosed Nuclei (%) [2]: 28% | Population Tubulin-Different-Phenotype (%) [2]: 50% | Total Cell Count [2]: 156 | Population Apoptotic (%) [3]: 58% | Population Fragmented Nuclei (%) [3]: 18% | Population Healthy Nuclei (%) [3]: 65% | Population Hoechst High Intensity Objects (%) [3]: 3% | Population Membrane Permeable-Phenotype (%) [3]: 0% | Population Mitochondria Different-Phenotype (%) [3]: 10% | Population Mitotic Cells (%) [3]: 41% | Population Normal (%) [3]: 96% | Population Pyknosed Nuclei (%) [3]: 17% | Population Tubulin-Different-Phenotype (%) [3]: 47% | Total Cell Count [3]: 104 | Population Apoptotic (%) [4]: 25% | Population Fragmented Nuclei (%) [4]: 32% | Population Healthy Nuclei (%) [4]: 47% | Population Hoechst High Intensity Objects (%) [4]: 6% | Population Membrane Permeable-Phenotype (%) [4]: 12% | Population Mitochondria Different-Phenotype (%) [4]: 3% | Population Mitotic Cells (%) [4]: 75% | Population Normal (%) [4]: 93% | Population Pyknosed Nuclei (%) [4]: 20% | Population Tubulin-Different-Phenotype (%) [4]: 59% | Total Cell Count [4]: 129 | Population Apoptotic (%) [5]: 50% | Population Fragmented Nuclei (%) [5]: 13% | Population Healthy Nuclei (%) [5]: 77% | Population Hoechst High Intensity Objects (%) [5]: 2% | Population Membrane Permeable-Phenotype (%) [5]: 0% | Population Mitochondria Different-Phenotype (%) [5]: 2% | Population Mitotic Cells (%) [5]: 50% | Population Normal (%) [5]: 97% | Population Pyknosed Nuclei (%) [5]: 9% | Population Tubulin-Different-Phenotype (%) [5]: 30% | Total Cell Count [5]: 177 | Population Apoptotic (%) [6]: 75% | Population Fragmented Nuclei (%) [6]: 30% | Population Healthy Nuclei (%) [6]: 48% | Population Hoechst High Intensity Objects (%) [6]: 3% | Population Membrane Permeable-Phenotype (%) [6]: 4% | Population Mitochondria Different-Phenotype (%) [6]: 12% | Population Mitotic Cells (%) [6]: 24% | Population Normal (%) [6]: 96% | Population Pyknosed Nuclei (%) [6]: 21% | Population Tubulin-Different-Phenotype (%) [6]: 54% | Total Cell Count [6]: 159 | Population Apoptotic (%) [7]: 63% | Population Fragmented Nuclei (%) [7]: 17% | Population Healthy Nuclei (%) [7]: 61% | Population Hoechst High Intensity Objects (%) [7]: 3% | Population Membrane Permeable-Phenotype (%) [7]: 6% | Population Mitochondria Different-Phenotype (%) [7]: 9% | Population Mitotic Cells (%) [7]: 36% | Population Normal (%) [7]: 96% | Population Pyknosed Nuclei (%) [7]: 22% | Population Tubulin-Different-Phenotype (%) [7]: 49% | Total Cell Count [7]: 104 | Population Apoptotic (%) [8]: 20% | Population Fragmented Nuclei (%) [8]: 35% | Population Healthy Nuclei (%) [8]: 40% | Population Hoechst High Intensity Objects (%) [8]: 6% | Population Membrane Permeable-Phenotype (%) [8]: 8% | Population Mitochondria Different-Phenotype (%) [8]: 4% | Population Mitotic Cells (%) [8]: 79% | Population Normal (%) [8]: 93% | Population Pyknosed Nuclei (%) [8]: 24% | Population Tubulin-Different-Phenotype (%) [8]: 63% | Total Cell Count [8]: 125 | Population Apoptotic (%) [9]: 72% | Population Fragmented Nuclei (%) [9]: 16% | Population Healthy Nuclei (%) [9]: 70% | Population Hoechst High Intensity Objects (%) [9]: 2% | Population Membrane Permeable-Phenotype (%) [9]: 0% | Population Mitochondria Different-Phenotype (%) [9]: 1% | Population Mitotic Cells (%) [9]: 27% | Population Normal (%) [9]: 97% | Population Pyknosed Nuclei (%) [9]: 12% | Population Tubulin-Different-Phenotype (%) [9]: 35% | Total Cell Count [9]: 182 | Population Apoptotic (%) [10]: 47% | Population Fragmented Nuclei (%) [10]: 39% | Population Healthy Nuclei (%) [10]: 48% | Population Hoechst High Intensity Objects (%) [10]: 7% | Population Membrane Permeable-Phenotype (%) [10]: 5% | Population Mitochondria Different-Phenotype (%) [10]: 12% | Population Mitotic Cells (%) [10]: 52% | Population Normal (%) [10]: 92% | Population Tubulin-Different-Phenotype (%) [10]: 55% | Total Cell Count [10]: 170 | Population Apoptotic (%) [11]: 57% | Population Fragmented Nuclei (%) [11]: 24% | Population Healthy Nuclei (%) [11]: 55% | Population Hoechst High Intensity Objects (%) [11]: 3% | Population Membrane Permeable-Phenotype (%) [11]: 1% | Population Mitochondria Different-Phenotype (%) [11]: 13% | Population Mitotic Cells (%) [11]: 42% | Population Normal (%) [11]: 96% | Population Pyknosed Nuclei (%) [11]: 20% | Population Tubulin-Different-Phenotype (%) [11]: 50% | Total Cell Count [11]: 98 | Population Apoptotic (%) [12]: 50% | Population Fragmented Nuclei (%) [12]: 43% | Population Healthy Nuclei (%) [12]: 45% | Population Hoechst High Intensity Objects (%) [12]: 2% | Population Membrane Permeable-Phenotype (%) [12]: 16% | Population Mitochondria Different-Phenotype (%) [12]: 8% | Population Mitotic Cells (%) [12]: 50% | Population Normal (%) [12]: 97% | Population Pyknosed Nuclei (%) [12]: 10% | Population Tubulin-Different-Phenotype (%) [12]: 78% | Total Cell Count [12]: 136

— ChEMBL document CHEMBL5058577, “EUbOPEN Chemogenomics Library 2 (Multiplex)” (2022)
